Source: ChEMBL document CHEMBL1764996, “Synthesis and separation of the enantiomers of the neuropeptide S receptor antagonist (9R/S)-3-oxo-1,1-diphenyl-tetrahydro-oxazolo[3,4-a]pyrazine-7-carboxylic acid 4-fluoro-benzylamide (SHA 68)” (J Med Chem, 2011)
Calls of active or inactive are those of the source. The calls are words filed in the database; no cut-off is given here.

What was measured:
Type in all cases: functional, cell-based
[1] = target: T1, Neuropeptide S receptor (Mus musculus) (UniProt Q8BZP8); experiment: Agonist activity at mouse NPSR expressed in HEK293 cells assessed as induction of calcium mobilization at up to 10 uM after 30 mins
T1 sequence (whole entry): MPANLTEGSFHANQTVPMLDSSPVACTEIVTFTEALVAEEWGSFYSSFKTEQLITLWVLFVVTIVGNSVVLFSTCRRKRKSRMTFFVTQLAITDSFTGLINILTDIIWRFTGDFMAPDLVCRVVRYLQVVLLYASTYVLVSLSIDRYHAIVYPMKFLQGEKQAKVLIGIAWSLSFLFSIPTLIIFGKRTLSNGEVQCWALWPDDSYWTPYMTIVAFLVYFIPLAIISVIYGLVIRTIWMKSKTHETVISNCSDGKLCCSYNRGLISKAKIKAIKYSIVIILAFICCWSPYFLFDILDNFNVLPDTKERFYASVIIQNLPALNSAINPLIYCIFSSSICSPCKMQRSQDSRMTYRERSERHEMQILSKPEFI
Summary of the method: (§1)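 HEK293 lines stably expressing human NPSR Ile107 or murine NPSR were grown in DMEM with 10% FBS, 2 mM L-glutamine and hygromycin B (100 mg/L) at 37 °C, 5% CO2. Cells were plated on poly-D-lysine wells and loaded with Fluo-4 AM (3 µM), probenecid 2.5 mM and 0.01% pluronic for 30 min at 37 °C. They were then read in HBSS/20 mM HEPES with probenecid and Brilliant Black on a FlexStation at 37 °C. Peak fluorescence change was taken as % baseline and fitted logistically for potency and maximal effect. Data are mean ± sem, n≥4 in duplicate.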

[2] = target: T1, Neuropeptide S receptor (Mus musculus); experiment: (§2) Agonist activity at mouse NPSR expressed in HEK293 cells assessed as induction of calcium mobilization after 30 mins; summary of the method: as §1
Neuropeptide S receptor [3] = target: T2, Neuropeptide S receptor (Mus musculus, UniProt Q8BZP8); experiment: as §2; summary of the method: as §1
T2 sequence (Q8BZP8 whole entry): T1 sequence (whole entry)

[4] = target: T1, Neuropeptide S receptor (Mus musculus); experiment: Agonist activity at mouse NPSR expressed in HEK293 cells assessed as induction of calcium mobilization after 30 mins relative to control; summary of the method: as §1
[5] = target: T3, Neuropeptide S receptor (Homo sapiens) (UniProt Q6W5P4); experiment: Agonist activity at human NPSR Ile107 expressed in HEK293 cells assessed as induction of calcium mobilization after 30 mins relative to control; summary of the method: as §1
T3 sequence (whole entry): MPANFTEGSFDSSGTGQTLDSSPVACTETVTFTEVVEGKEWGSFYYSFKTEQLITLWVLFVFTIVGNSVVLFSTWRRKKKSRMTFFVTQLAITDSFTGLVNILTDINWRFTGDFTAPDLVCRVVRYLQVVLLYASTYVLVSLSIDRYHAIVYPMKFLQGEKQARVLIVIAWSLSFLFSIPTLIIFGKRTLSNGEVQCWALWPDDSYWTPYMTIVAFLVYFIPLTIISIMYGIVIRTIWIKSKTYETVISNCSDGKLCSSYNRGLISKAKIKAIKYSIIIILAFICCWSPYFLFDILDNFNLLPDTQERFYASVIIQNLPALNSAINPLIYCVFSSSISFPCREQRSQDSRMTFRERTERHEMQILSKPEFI

[6] = target: T3, Neuropeptide S receptor (Homo sapiens); experiment: (§3) Agonist activity at human NPSR Asn107 expressed in HEK293 cells assessed as induction of calcium mobilization after 30 mins
Summary of the method: (§4)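 HEK293 cells stably expressing human NPSR Asn107 were kept in DMEM with 10% FBS, 2 mM glutamine and zeocin (100 mg/L) at 37 °C, 5% CO2. Cells were seeded on poly-D-lysine plates and loaded next day with 3 µM Fluo-4 AM, 2.5 mM probenecid and 0.01% pluronic acid for 30 min at 37 °C. Assay buffer was HBSS with 20 mM HEPES, 2.5 mM probenecid and 500 µM Brilliant Black. Fluorescence was read on a FlexStation at 37 °C. Response was the maximal fluorescence change as % of baseline. Potency and maximal effect came from nonlinear regression, with mean ± sem of ≥4 experiments in duplicate.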

Neuropeptide S receptor [7] = target: T4, Neuropeptide S receptor (Homo sapiens, UniProt Q6W5P4); experiment: as §3; summary of the method: as §4
[8] = target: T3, Neuropeptide S receptor (Homo sapiens); experiment: Agonist activity at human NPSR Asn107 expressed in HEK293 cells assessed as induction of calcium mobilization after 30 mins relative to control; summary of the method: as §4
[9] = target: T3, Neuropeptide S receptor (Homo sapiens); experiment: (§5) Agonist activity at human NPSR Ile107 expressed in HEK293 cells assessed as induction of calcium mobilization after 30 mins; summary of the method: as §1
Neuropeptide S receptor [10] = target: T4, Neuropeptide S receptor; experiment: as §5; summary of the method: as §1

O=C(NCc1ccc(F)cc1)N1CCN2C(=O)OC(c3ccccc3)(c3ccccc3)[C@@H]2C1
Activity [1]: inactive

O=C(NCc1ccc(F)cc1)N1CCN2C(=O)OC(c3ccccc3)(c3ccccc3)[C@H]2C1
Activity [1]: inactive

O=C(NCc1ccc(F)cc1)N1CCN2C(=O)OC(c3ccccc3)(c3ccccc3)C2C1 (single isomer, unassigned)
Activity [1]: inactive

H-SFRNGVGSGAKKTSFRRAKQ-OH
Activity [2]: Dose-dependent effect
EC50 (Neuropeptide S receptor [3]): 1.07 nM
Emax [4]: 250%

H-SFRNGVGTGMKKTSFQRAKS-OH [NEUROPEPTIDE S]
Emax [5]: 333%
Activity [6]: Dose-dependent effect
pEC50 (Neuropeptide S receptor [7]): 9.07
Emax [8]: 316%
Activity [9]: Dose-dependent effect
pEC50 (Neuropeptide S receptor [10]): 9.17
